{"source": "ChEMBL document CHEMBL1671808", "about": "“Brassinin oxidase mediated transformation of the phytoalexin brassinin: structure of the elusive co-product, deuterium isotope effect and stereoselectivity” (2011)", "key": {"Plenodomus lingam [1]": {"system": "Plenodomus lingam", "assay": "Activity of Leptosphaeria maculans BoLm in presence of H218O relative to Brassinin", "settings": "tested as the 2H-labelled form"}, "Plenodomus lingam [2]": {"system": "Plenodomus lingam", "assay": "Activity of Leptosphaeria maculans BoLm in presence of EAM reagent relative to control", "outline": "(§1)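 Purified BOLm was incubated in a reaction buffer with each modifier: BUT 10 mM, EAM 2.5 mM, NAI 2.5 mM or DEPC 2.5 mM in 100 mM phosphate pH 7.5; IAA 2.5 mM in 100 mM MES pH 6.0; PMSF 2.5 mM in 100 mM phosphate pH 8.1. Residual activity was then read in the standard brassinin/PMS HPLC assay. Result is specific activity as a percentage of untreated enzyme.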"}, "Plenodomus lingam [3]": {"system": "Plenodomus lingam", "assay": "Activity of Leptosphaeria maculans BoLm in presence of NAI reagent relative to control", "outline": "as §1"}, "Plenodomus lingam [4]": {"system": "Plenodomus lingam", "assay": "Activity of Leptosphaeria maculans BoLm in presence of DEPC reagent relative to control", "outline": "as §1"}, "Plenodomus lingam [5]": {"system": "Plenodomus lingam", "assay": "Activity of Leptosphaeria maculans BoLm in presence of EDC reagent relative to control", "outline": "(§2)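 Purified BOLm was treated with the carboxyl-specific reagent (WRK or EDC, 5–50 mM) in 100 mM MES pH 6.0 at 20 °C. Aliquots taken at time intervals were assayed for residual activity in the standard brassinin/PMS HPLC assay. Activity is given as a percentage of untreated enzyme. For WRK, kobs came from ln residual activity versus time, and K_I and k2 from 1/kobs versus 1/[WRK].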"}, "Plenodomus lingam [6]": {"system": "Plenodomus lingam", "assay": "Selectivity ratio of compound to dideuterated brassinin for Leptosphaeria maculans BoLm activity", "outline": "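Kinetic isotope effect = (kcat/Km)H / (kcat/Km)D. Purified BOLm at pH 8.2 with saturating PMS (1.0 mM), 20 °C, 20 min. Substrate was varied over 0.05–1.0 mM (brassinin series) or 0.05–2.8 mM (carbamate series), comparing natural-abundance and deuterated substrates. Product was quantified by HPLC. Four independent experiments.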"}, "Plenodomus lingam [7]": {"system": "Plenodomus lingam", "assay": "Activity of Leptosphaeria maculans BoLm in presence of WRK reagent relative to control", "outline": "as §2"}, "Plenodomus lingam [8]": {"system": "Plenodomus lingam", "assay": "Activity of Leptosphaeria maculans BoLm in presence of IAA reagent relative to control", "outline": "as §1"}, "Plenodomus lingam [9]": {"system": "Plenodomus lingam", "assay": "Activity of Leptosphaeria maculans BoLm in presence of BUT reagent relative to control", "outline": "as §1"}, "Plenodomus lingam [10]": {"system": "Plenodomus lingam", "assay": "Activity of Leptosphaeria maculans BoLm in presence of PMSF reagent relative to control", "outline": "as §1"}, "Plenodomus lingam [11]": {"system": "Plenodomus lingam", "assay": "Activity of Leptosphaeria maculans BoLm", "outline": "(§3)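 BOLm purified from 3-phenylindole-induced L. maculans BJ-125 liquid cultures. Assay buffer: 20 mM DEA pH 8.2, 1.0 mM DTT, 0.1% Triton X-100, with 1.0 mM PMS as electron acceptor, which is saturating. Substrate was varied over 0.05–1.0 mM for brassinin or 0.05–2.8 mM for the carbamate. Reactions ran 20 min at 20 °C and were stopped and extracted with EtOAc. Indole-3-carboxaldehyde was quantified by HPLC-DAD against calibration curves. kcat and Km were taken from saturation curves. Four independent experiments.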"}, "Plenodomus lingam [12]": {"system": "Plenodomus lingam", "assay": "Activity of Leptosphaeria maculans BoLm at 0.05 to 1.0 mM", "outline": "as §3"}, "Plenodomus lingam [13]": {"system": "Plenodomus lingam", "assay": "Activity of Leptosphaeria maculans BoLm relative to Brassinin", "settings": "tested as the 2H-labelled form"}, "Plenodomus lingam [14]": {"system": "Plenodomus lingam", "assay": "Ratio of kcat to Km for Leptosphaeria maculans BoLm", "outline": "as §3"}, "Plenodomus lingam [15]": {"system": "Plenodomus lingam", "assay": "Inhibition of Leptosphaeria maculans BoLm assessed as conversion of brassinin to indole-3-carboxaldehyde at 0.60 mM", "outline": "(§4)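 Initial-velocity assays with purified BOLm: product added at fixed 0.30 or 0.60 mM, brassinin varied 0.05–0.30 mM at saturating PMS (1 mM); also PMS varied […] with brassinin fixed at 0.05, 0.10 or 0.15 mM; standard DEA pH 8.2 assay, HPLC quantitation.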"}, "Plenodomus lingam [16]": {"system": "Plenodomus lingam", "assay": "Antifungal activity against Leptosphaeria maculans isolate BJ 125 assessed as growth inhibition", "type": "functional", "design": "scale not given: the % may be the effect or the level left", "outline": "(§5)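 Mycelial growth inhibition of L. maculans isolate BJ 125 tested at 0.50, 0.25 and 0.12 mM; growth compared with control cultures grown without compound under otherwise identical conditions.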"}, "Plenodomus lingam [17]": {"system": "Plenodomus lingam", "assay": "Antifungal activity against Leptosphaeria maculans isolate BJ 125 assessed as growth inhibition at 0.50 mM relative to control", "type": "functional", "design": "scale not given: the % may be the effect or the level left", "outline": "as §5"}, "Plenodomus lingam [18]": {"system": "Plenodomus lingam", "assay": "Inhibition of Leptosphaeria maculans BoLm assessed as conversion of brassinin to indole-3-carboxaldehyde at 0.30 mM", "outline": "as §4"}, "Plenodomus lingam [19]": {"system": "Plenodomus lingam", "assay": "Ratio of kcat to Km for Leptosphaeria maculans BoLm to ratio of kcat to Km for Leptosphaeria maculans BoLm with the deuterated substrate", "settings": "tested as the 2H-labelled form"}, "Plenodomus lingam [20]": {"system": "Plenodomus lingam", "assay": "Activity of Leptosphaeria maculans BoLm at 0.05 to 2.8 mM", "outline": "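Purified BOLm from 3-phenylindole-induced L. maculans BJ-125 cultures; substrate varied 0.05–2.8 mM with saturating PMS (1.0 mM) in 20 mM DEA pH 8.2, 1 mM DTT, 0.1% Triton X-100; 20 °C, 20 min; EtOAc extraction, HPLC-DAD quantitation of indole-3-carboxaldehyde against calibration curves; kcat, Km from saturation curves; four independent experiments.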"}}, "note": "“And” between values parts separate entries of the source, which are not always exact repeats. Equal values may be shown once. The source made the active and inactive calls. The rule behind the calls is not given here.", "data": [{"smiles": "CSC(=S)NCc1c[nH]c2ccccc12", "values": [{"measurement": "Activity", "setting": "Plenodomus lingam [1]", "value": 23, "unit": "%"}, {"measurement": "Activity", "setting": "Plenodomus lingam [2]", "value": 97, "unit": "%"}, {"measurement": "Activity", "setting": "Plenodomus lingam [3]", "value": 111, "unit": "%"}, {"measurement": "Activity", "setting": "Plenodomus lingam [4]", "value": 103, "unit": "%"}, {"measurement": "Activity", "setting": "Plenodomus lingam [5]", "value": 38, "unit": "%"}, {"measurement": "Ratio", "setting": "Plenodomus lingam [6]", "value": 4}, {"measurement": "Activity", "setting": "Plenodomus lingam [7]", "value": 17, "unit": "%"}, {"measurement": "Activity", "setting": "Plenodomus lingam [8]", "value": 106, "unit": "%"}, {"measurement": "Activity", "setting": "Plenodomus lingam [9]", "value": 95, "unit": "%"}, {"measurement": "Activity", "setting": "Plenodomus lingam [10]", "value": 108, "unit": "%"}, {"measurement": "Km", "setting": "Plenodomus lingam [11]", "value": 96, "unit": "µM"}, {"measurement": "Km", "setting": "Plenodomus lingam [11]; tested as the 2H-labelled form", "value": "151 µM and 94 µM and 96 µM"}, {"measurement": "kcat", "setting": "Plenodomus lingam [11]; tested as the 2H-labelled form", "value": "0.84 s⁻¹ and 0.47 s⁻¹"}, {"measurement": "kcat", "setting": "Plenodomus lingam [12]", "value": 0.95, "unit": "s⁻¹"}, {"measurement": "kcat", "setting": "Plenodomus lingam [12]; tested as the 2H-labelled form", "value": 0.28, "unit": "s⁻¹"}, {"measurement": "Activity", "setting": "Plenodomus lingam [13]", "value": 26, "unit": "%"}, {"measurement": "kcat/Km", "setting": "Plenodomus lingam [14]", "value": 9900, "unit": "M⁻¹ s⁻¹"}]}, {"smiles": "CSC(N)=S", "values": [{"measurement": "inhibition", "setting": "Plenodomus lingam [15]", "value": "inactive"}, {"measurement": "Activity", "setting": "Plenodomus lingam [16]", "value": 18, "unit": "%"}, {"measurement": "Activity", "setting": "Plenodomus lingam [17]", "value": 18, "unit": "%"}]}, {"smiles": "O=Cc1c[nH]c2ccccc12", "values": [{"measurement": "inhibition", "setting": "Plenodomus lingam [18]", "value": "inactive"}]}, {"smiles": "COC(=O)NCc1c[nH]c2ccccc12", "values": [{"measurement": "Ratio", "setting": "Plenodomus lingam [19]", "value": 3.9}, {"measurement": "Km", "setting": "Plenodomus lingam [11]", "value": 622, "unit": "µM"}, {"measurement": "Km", "setting": "Plenodomus lingam [11]; tested as the 2H-labelled form", "value": 501, "unit": "µM"}, {"measurement": "kcat/Km", "setting": "Plenodomus lingam [14]", "value": 9040, "unit": "M⁻¹ s⁻¹"}, {"measurement": "kcat/Km", "setting": "Plenodomus lingam [14]; tested as the 2H-labelled form", "value": 2300, "unit": "M⁻¹ s⁻¹"}, {"measurement": "kcat", "setting": "Plenodomus lingam [20]", "value": 5.62, "unit": "s⁻¹"}, {"measurement": "kcat", "setting": "Plenodomus lingam [20]; tested as the 2H-labelled form", "value": 1.15, "unit": "s⁻¹"}]}]}
